{
  "source": "paper PMC3268775",
  "about": "(Journal of the American Chemical Society, 2012)",
  "key": {"[1]": {"experiment": "[Re^I]* emission lifetime of peptide in solution", "format": "physicochemical", "in_short": "(§1)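 Time-resolved [Re] emission, monitored at 610 nm. Samples held 10 μM Re-labelled test peptide, 200 μM Ru(NH3)6Cl3, 1 mM CDP and 3 mM ATP in 50 mM sodium borate, pH 8.3, 15 mM MgSO4, 5% glycerol. For the bound state, 20 μM His6-tagged E. coli α2 mutant was added. Samples were equilibrated 3 min at 23 °C and measured while flowing. Lifetimes came from weighted least-squares fits of averaged traces.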"}, "Y731F-α2": {"target": "T1, Y731F-α2 (Escherichia coli, UniProt P00452, Y731F)", "T1 sequence (P00452 1-761 Y731F)": "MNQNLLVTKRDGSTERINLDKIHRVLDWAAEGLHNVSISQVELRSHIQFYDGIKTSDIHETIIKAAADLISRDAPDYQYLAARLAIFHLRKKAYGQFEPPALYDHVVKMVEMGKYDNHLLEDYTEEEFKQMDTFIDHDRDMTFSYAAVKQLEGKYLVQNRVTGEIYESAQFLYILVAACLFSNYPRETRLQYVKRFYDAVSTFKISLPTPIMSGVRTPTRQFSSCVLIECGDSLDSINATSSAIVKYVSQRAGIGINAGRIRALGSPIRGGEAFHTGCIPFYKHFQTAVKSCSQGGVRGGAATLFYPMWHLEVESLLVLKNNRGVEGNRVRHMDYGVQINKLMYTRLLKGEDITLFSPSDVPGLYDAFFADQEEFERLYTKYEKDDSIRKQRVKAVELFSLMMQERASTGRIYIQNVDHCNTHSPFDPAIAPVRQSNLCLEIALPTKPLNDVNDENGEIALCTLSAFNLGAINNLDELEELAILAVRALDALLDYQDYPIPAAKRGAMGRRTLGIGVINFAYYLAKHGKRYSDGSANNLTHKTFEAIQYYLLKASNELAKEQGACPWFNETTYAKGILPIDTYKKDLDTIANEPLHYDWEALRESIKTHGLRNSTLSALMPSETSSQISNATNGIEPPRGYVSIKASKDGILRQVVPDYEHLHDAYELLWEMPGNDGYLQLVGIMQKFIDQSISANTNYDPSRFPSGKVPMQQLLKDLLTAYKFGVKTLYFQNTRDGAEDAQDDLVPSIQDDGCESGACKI", "experiment": "[Re^I]* emission lifetime of peptide bound to Y731F-α2", "format": "binding", "settings": "10 μM peptide, 20 μM α2, pH 8.3", "in_short": "as §1"}, "[2]": {"experiment": "Transient absorption of the charge-separated state, free peptide", "format": "physicochemical", "settings": "50 μM peptide, 50 mM sodium borate pH 8.3, λexc 355 nm", "in_short": "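Transient absorption decays were read at 380, 480 (Re excited state), 525 (bpy anion) and 425 nm (F3Y radical). ΔOD came from PMT voltage against the pre-flash baseline. Short decays were fitted from the maximum-amplitude point, averaging 3–6 traces.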"}, "Y730F-α2": {"target": "T2, Y730F-α2 (Escherichia coli, UniProt P00452, Y730F)", "T2 sequence (P00452 1-761 Y730F)": "T1 sequence (P00452 1-761 Y731F) with Y730F, F731Y", "experiment": "Flash-quench transient absorption: •F3Y radical in presence of Y730F-α2", "format": "biochemical", "settings": "for radical lifetime change / radical injection (in words): Y730F-α2; for •F3Y lifetime: monoexponential, 50 μM peptide", "in_short": "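Laser flash-quench transient absorption at 23 °C in 50 mM sodium borate, pH 8.3, 15 mM MgSO4, 5% v/v glycerol. Final mix: 50 μM Re-labelled test peptide, 100 μM α2 mutant, 1 mM Ru(NH3)6Cl3, 1 mM CDP, 3 mM ATP, flowing through the cuvette. α2 was N-terminally His6-tagged E. coli protein, IPTG-induced in BL21(DE3) and Ni-NTA purified. Excitation was a 7 ns 355 nm pulse. Decays averaged 3–6 traces and were fitted by weighted least squares from 1 μs.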"}},
  "note": "Numbering of substitutions follows the chain as printed. Numbered stars: 1 amine (or outer) side, 2 acyl side, 3 side chain; on linkers, the order of the positions; unused ones are H or OH. Square brackets hold non-standard residues; d marks the D form. Peptide text beside a SMILES is read from it. * marks the point of attachment. Isonicotinoyl(2-(4-Me-2-Py)) = Cc1ccnc(-c2cc(C(=O)*)ccn2)c1; X1 = O=C([C@H](Cc1c(F)cc(O)c(F)c1F)N[*:1])[*:2]",
  "data": [
    {"smiles": "CC[C@H](C)[C@H](NC(=O)[C@H](CCC(N)=O)NC(=O)CNC(=O)[C@@H](NC(=O)[C@H](CC(C)C)NC(=O)[C@H](Cc1c(F)cc(O)c(F)c1F)NC(=O)c1ccnc(-c2cc(C)ccn2)c1)C(C)C)C(=O)N[C@@H](CC(=O)O)C(=O)N[C@@H](CO)C(=O)N[C@@H](CCC(=O)O)C(=O)N[C@H](C(=O)N[C@@H](CC(=O)O)C(=O)N[C@H](C(=O)N[C@@H](CC(=O)O)C(=O)N[C@@H](CC(=O)O)C(=O)N[C@@H](CC(C)C)C(=O)N[C@@H](CO)C(=O)N[C@@H](CC(N)=O)C(=O)N[C@@H](Cc1ccccc1)C(=O)N[C@@H](CCC(N)=O)C(=O)N[C@@H](CC(C)C)C(=O)O)[C@@H](C)O)C(C)C", "note": "[[Re]–F3Y–βC19] ({Isonicotinoyl(2-(4-Me-2-Py))}-[X1]LVGQIDSEVDTDDLSNFQL-OH; N-terminus and C-terminus assumed)", "values": [
      {"measurement": "[Re^I]* emission decay, contribution of short component", "setting": "[1]; pH 8.3, 22 ns component", "value": 81, "unit": "%"},
      {"measurement": "[Re^I]* emission decay, contribution of long component", "setting": "[1]; pH 8.3, 58 ns component", "value": 19, "unit": "%"},
      {"measurement": "[Re^I]* emission lifetime, long component", "setting": "[1]; pH 8.3, biphasic, [Re^I]* unchanged by proximal F3Y", "value": 58, "unit": "ns"},
      {"measurement": "[Re^I]* emission lifetime, short component", "setting": "[1]; pH 8.3, biphasic, quenching by deprotonated F3Y−", "value": 22, "unit": "ns"},
      {"measurement": "[Re^I]* emission lifetime, \"on\" state", "setting": "Y731F-α2", "value": 29, "unit": "ns"},
      {"measurement": "decay time constant of transient signal, [Re^I]*", "setting": "[2]; λdet 380 nm, 1 mM CDP, 3 mM ATP, 15 mM MgSO4, 5% glycerol", "value": "60 ± 2", "unit": "ns"},
      {"measurement": "decay time constant of transient signal, [Re^I]*", "setting": "[2]; λdet 480 nm", "value": "61 ± 2", "unit": "ns"},
      {"measurement": "radical lifetime change / radical injection (in words)", "setting": "Y730F-α2", "value": "radical injection into the surface of the protein is blocked"},
      {"measurement": "•F3Y lifetime", "setting": "Y730F-α2; Y730F-α2, 395 nm, 100 μM α2, pH 8.3", "value": "14.4 ± 0.2", "unit": "μs"},
      {"measurement": "•F3Y lifetime", "setting": "Y730F-α2; Y730F-α2, 410 nm, 100 μM α2, pH 8.3", "value": "13.7 ± 0.2", "unit": "μs"},
      {"measurement": "•F3Y lifetime", "setting": "Y730F-α2; Y730F-α2, 425 nm, 100 μM α2, 1 mM Ru(NH3)6Cl3, 1 mM CDP, 3 mM ATP, borate pH 8.3", "value": "14.0 ± 0.2", "unit": "μs"},
      {"measurement": "radical lifetime change / radical injection (in words)", "setting": "Y730F-α2; listed as [Re]–•F3Y–βC19", "value": "no significant change in radical lifetime"}
    ]}
  ]
}
